Assay outcomes: PubChem BioAssay, several laboratories
hiPSC survival: increases survival of single human iPS cells | actives 0.044% (n = 360,000) | hiPSC single-cell survival, ATPlite luminescence; 100% = ROCK inhibitor wells, 0% = DMSO | survival enhancement, % at 20 µM; in the data active means survival enhancement above about 18%;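 further: cells exposed to compounds for 16 hours before the ATP read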
Cardio protect: modulators protecting cardiomyocytes from myocardial damage; H9c2 cardiomyocytes, H2O2 injury protection, ATPLite, 2 h; protection from H2O2 cell death, % at 20 µM; actives 0.63% (n = 360,000);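 active means compounds giving at least 50% protection of heart cells from peroxide-induced death in the single-dose screen, raw or plate-pattern-corrected value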
XBP1 UPR activ: adaptive UPR (XBP1) activation. CHO-XBP1 luciferase reporter, IRE1-XBP1 UPR activation, luminescence; percent of tunicamycin response, DMSO as zero. activation, % at 20 µM. actives 0.33% (n = 330,000). AID 463104;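 active means versus positive control, 20 µM dose yields 30% or more activation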
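Test system: CHO-XBP1 luciferase reporter cells | Buffer or medium: Serum-containing F12 medium, 10% FBS | Schedule: 6 h compound exposure at 37 °C, 5% CO2 | Detection: Steady-Glo luciferase glow luminescence, 10 min after reagent addition | Read-out basis: Activation, % of tunicamycin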
CHOP inh: inhibitors of CHOP induction in ER stress response; CHO-K1 CHOP-promoter luciferase, tunicamycin-induced, 15-18 h; inhibition, % at 10 µM; actives 3.8% (n = 220,000);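 active means compounds that reduced the stress-induced luciferase reporter signal by more than about 70% of percent inhibition, limit read from the data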
CHOP UPR activ: activators of apoptotic arm of unfolded protein response (CHOP); actives 0.34% (n = 330,000); CHO-CHOP luciferase reporter, UPR activation, luminescence; percent of tunicamycin response over DMSO baseline; AID 449763; activation, % at 10 µM;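 active means at 10 µM dose, activation of 40% or more, normalized to positive control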
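Test system: CHO-CHOP cells, stable luciferase reporter of PERK-eIF2a-CHOP signalling | Quantity: 500 CHO-CHOP cells per well | Buffer or medium: F12 plus 10% serum | Compound dosing: 10 µM single point, 0.5% DMSO | Schedule: 6 h compound treatment, 37 °C | Signal: Luciferase luminescence | Control set: Tunicamycin high control, DMSO low control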
CHOP confirm: confirmation of CHOP induction inhibitors. shares compounds with CHOP inh. CHO-CHOP promoter luciferase reporter, tunicamycin-induced, luminescence. inhibition, % at 10 µM. actives 45% (n = 2,100). AID 504437;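 active means mean of three repeat readings of reporter signal inhibition above a set limit, cut at about 70% in these data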
Hits are given with their value; n = inactive; x = no result shown. Shown is part of a subset that was picked to be rich in hits.

SMILES | hiPSC survival | Cardio protect | XBP1 UPR activ | CHOP inh | CHOP UPR activ | CHOP confirm
CN1CCN(c2ccccc2NC(=O)c2cccc([N+](=O)[O-])c2)CC1 | n | n | n | n | n | x
CC1=C(C(=O)N2CCCCCC2)CC(CC(=O)NCC2CCCCC2)C(=O)N1Cc1ccc(F)cc1 (stereo not given) | n | x | x | x | x | x
O=C(CN1C(=O)S/C(=C\c2ccccc2)C1=O)NNC(=O)c1ccccc1O | n | n | n | n | n | x
O=C(N/N=C/c1ccc(Cl)cc1Cl)c1cccc(N2CCCC2=O)c1 | n | n | n | x | n | x
CCCCCc1c(C)nc(NCc2ccccc2)[nH]c1=O | n | n | n | 109 | n | 134
C=CCn1c(SCC(=O)NC(=O)NCc2ccco2)nc2sc(C)c(C)c2c1=O | n | n | n | 104 | n | n
COC(=O)CCCn1cc(CN2CC(N3CCN(C4CCN(C)CC4)CC3)CS2(=O)=O)nn1 (stereo not given) | n | x | x | x | x | x
Cc1ccc(NS(=O)(=O)c2cc(C(=O)NCCSc3ccc(C)cc3)ccc2C)cc1 | n | n | n | n | n | x
Cc1cccc(CNc2ccc(C(CC(N)=O)NC(=O)Cc3cccc4ccccc34)cc2[N+](=O)[O-])c1 (stereo not given) | n | n | n | 105 | n | n
Cc1cccc(N2CCN(c3cccc(C)c3)C2c2cccnc2)c1 | n | n | n | x | n | x
O=C(N/N=C/c1ccncc1)c1cc2c(ccc3ccccc32)o1 | n | n | n | 109 | n | n
O=C1Nc2ccccc2Oc2cc([N+](=O)[O-])cc(Oc3ccccc3)c21 | n | n | n | n | n | x
Cc1ccccc1N=C(NOCc1ccccc1)c1nonc1N | n | n | n | 100 | n | n
CNC(=O)/C(C#N)=C/c1ccc(-c2ccc(Cl)cc2)o1 | n | n | n | 97 | n | n
O=C1NC[C@H](Cc2ccc(O)cc2)N(C[C@@H]2CCCN2C[C@H](Cc2ccc(O)cc2)N2C[C@H](Cc3ccccc3)N(CCc3ccccc3)C(=O)C2=O)C1=O | n | x | x | x | x | x
O=S1(=O)N=C(Nc2ccc(S(=O)(=O)N3CCCCC3)cc2)c2ccccc21 | n | n | n | 92 | n | x
COc1cc(OC)cc(C2=Cc3ccccc3C(CC(=O)c3ccco3)N2c2ccc(-c3cccnc3)cc2)c1 (stereo not given) | n | x | x | x | x | x
Cc1ccc(/C=C2\C(=O)ON=C2c2ccccc2)o1 | n | n | n | n | n | x
O=C(NN=Cc1ccc2c(c1)CCN2)c1cccs1 | n | n | x | x | x | x
Cc1ccc(OCc2nc(-c3ccc(Cl)cc3)n[nH]2)cc1 | n | n | n | 100 | n | n
CC(C)Nc1nc(Oc2ccc(Cl)cc2Cl)cc(C(F)(F)F)n1 | n | n | n | n | n | x
O=C(Nc1cccnc1)C1Cc2c(-c3ccco3)ccnc2O1 (stereo not given) | n | n | x | x | x | x
Cc1sc(NC(=O)Cn2c(=O)oc3ccccc32)nc1-c1ccc(Cl)cc1 | n | n | n | 98 | n | n
CC(C)(C)c1ccc2c(c1)C(=O)c1ccccc1C2=O | n | n | n | n | n | x
CCCCc1ccc(NC(=S)Nc2ccc(Cl)c(S(=O)(=O)N(C)C)c2)cc1 | n | n | x | 105 | x | 83
SMILES | hiPSC survival | Cardio protect | XBP1 UPR activ | CHOP inh | CHOP UPR activ | CHOP confirm
CCCCNC(=O)C1(C)CCN1C(=O)c1ccc2sccc2c1 (stereo not given) | n | n | x | x | x | x
Cn1c(N)c(C(=O)COC(=O)C2Cc3ccccc3CN2S(C)(=O)=O)c(=O)n(C)c1=O (stereo not given) | n | n | x | x | x | x
O=C(/C=C/c1cccc([N+](=O)[O-])c1)Nc1cccc(NC(=O)c2ccco2)c1 | n | n | n | n | n | x
Cc1ccc(C(=O)Nc2cc(C(C)C)c(O)c(C(C)C)c2)cc1 | n | n | n | 74 | n | x
NC(=O)C1CCCN(C(=O)c2[nH]c(C(F)(F)F)nc2-c2ccccc2)C1 (stereo not given) | n | n | x | x | x | x
C=CCn1c(SCC(=O)Nc2ccc(-c3nc4ccc(C)cc4s3)cc2)nnc1-c1ccccc1 | n | n | x | 100 | x | 70
CCOc1cccc2cc(-c3nnc(NCc4ccco4)s3)c(=O)oc12 | n | n | n | 97 | n | n
O=C1CC(Sc2nnnn2-c2ccccc2)C(=O)N1c1cccc(Cl)c1 (stereo not given) | n | n | n | 110 | n | 111
CCOc1ccc(C2=C/C(=C/c3cccnc3)C(=O)O2)cc1 | n | n | n | 103 | n | 91
CC(=NNC(=O)c1ccncc1)c1ccccc1Cl | n | n | x | x | x | x
COc1cc(/C=N/NC(=O)c2c(-c3c(Cl)cccc3Cl)noc2C)ccc1OCC(N)=O | n | n | n | x | n | x
N=C1S/C(=C\c2cn[nH]c2-c2ccc(F)cc2)C(=O)N1c1ccccc1F | n | n | n | 103 | n | n
Cc1ccc(-c2ccc(/C=C3\C(=O)ON=C3c3ccccc3)o2)c([N+](=O)[O-])c1 | n | n | n | 111 | n | 80
C=CCN(c1ccccc1OC)S(=O)(=O)c1cccc(C(=O)OCC(=O)c2c[nH]c3ccccc23)c1 | n | n | n | 73 | n | x
O=C(Cn1cc(COc2ccc3ccccc3c2)nn1)NS(=O)(=O)c1cccc(OC(F)F)c1 | n | n | x | x | x | x
Cc1cccc(N2CCN(C3=NC(=O)/C(=C\c4cn[nH]c4-c4ccccc4)S3)CC2)c1 | n | n | n | 102 | n | n
CC1(C(=O)NS(=O)(=O)c2ccccc2Cl)CCN1C(=O)c1ccco1 (stereo not given) | n | n | x | x | x | x
O=c1[nH]sc2ccccc12 | n | n | x | 97 | x | n
N#CCC(=O)N/N=C/c1cn(Cc2ccccc2C#N)c2ccccc12 | n | n | n | n | n | x
CSC(SC)=C(C#N)C(=O)c1ccccc1 | n | n | n | 107 | n | 102
Oc1[nH]c2ccccc2c1N=NC(=S)NCCc1ccccc1 | n | n | x | 105 | x | 76
O=C(Nc1cccc(S(=O)(=O)Nc2ccc(Cl)cc2)c1)c1cc2c(s1)CCCC2 | n | n | n | 75.9 | n | x
CCOc1ccc(/C=C/C2=Cc3c(sc(NC(=O)CSc4n[nH]c(N)n4)c3C#N)C(C)(C)C2)cc1 | n | n | n | 109 | n | 116
O=C(Nc1ccc(CN2CCOCC2)cc1)c1ccc(Br)cc1 | n | n | n | x | n | x
O=C(CSc1nnc(-c2ccccc2)c(-c2ccccc2)n1)N1CCOCC1 | n | n | n | 72 | n | x
